Measurements published in ChEMBL document CHEMBL1155597, “Activity of extracts and isolated naphthoquinones from Kigelia pinnata against Plasmodium falciparum” (J Nat Prod, 2000).

Columns and labels:
KB = test: Cytotoxicity against human KB cells after 48 hrs by MTT assay; type: functional; conditions: read-out: ED50 (the source's name)
Summary of the method: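 KB human oral epidermal carcinoma cells in DMEM glutamax-1 + 10% HIFCS, 37 °C, 5% CO2. Log-phase cells seeded at 25 000/well and left 24 h to attach. Compounds added from DMSO (≤0.5% final), 200 to 0.064 μg/mL in 5-fold series, triplicate. After 48 h, MTT added for 4 h, formazan dissolved in DMSO, A540 blank-subtracted. Growth expressed as % of untreated control.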

Plasmodium falciparum [1] = test: Antimalarial activity after 48 hrs against chloroquine-resistant Plasmodium falciparum K1 by LDH reporter assay; type: functional, organism-based; conditions: K1, 48 h
Summary of the method: (§1)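 Asexual cultures kept in 5% A+ human red cells in RPMI 1640 with HEPES, glucose, NaHCO3, hypoxanthine, gentamycin and 10% A+ human serum under 1% O2/3% CO2/96% N2 at 37 °C. Ring-stage blood (1% parasitemia, 2% hematocrit) exposed 48 h to compounds at 50 µg/mL to 1.63 ng/mL final (2-fold). Modified LDH read-out: Malstat, then NBT/phenazine ethosulfate, absorbance at 650 nm. Tested twice in triplicate; IC50 ± SD.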

[2] = Selectivity ratio of ED50 for KB cells to IC50 for Plasmodium falciparum K1; type: ADME, cell-based; conditions: human, KB cells (cytotoxicity) versus Plasmodium falciparum K1
Summary of the method: (§2)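 Ratio of KB ED50 to P. falciparum IC50. KB ED50 comes from the 48 h MTT assay. Parasite IC50 comes from a 48 h modified lactate dehydrogenase assay on ring-stage cultures (1% parasitemia, 2% hematocrit, A+ human RBC), 37 °C, 1% O2/3% CO2/96% N2. Compounds tested at 50 μg/mL to 1.63 ng/mL in 2-fold dilutions, twice in triplicate, with NBT/PES read at 650 nm.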

Plasmodium falciparum [3] = test: Antimalarial activity after 48 hrs against chloroquine-sensitive Plasmodium falciparum T9-96 by LDH reporter assay; type: functional, organism-based; conditions: T9-96, 48 h; summary of the method: as §1
[4] = Selectivity ratio of ED50 for KB cells to IC50 for Plasmodium falciparum T9-96; type: ADME, cell-based; conditions: human, KB cells (cytotoxicity) versus Plasmodium falciparum T9-96; summary of the method: as §2

SMILES: CC(O)c1cc2c(o1)C(=O)c1ccccc1C2=O (stereo unspecified)
- EC50 (KB): 3.9 µM
- IC50 (Plasmodium falciparum [1]): 0.627 µM
- selectivity ratio [2]: 6.18
- IC50 (Plasmodium falciparum [3]): 0.718 µM
- selectivity ratio [4]: 5.4

SMILES: CCN(CC)CCCC(C)Nc1ccnc2cc(Cl)ccc12 (stereo unspecified) [CHLOROQUINE PHOSPHATE]
- EC50 (KB): 43.9 µM

SMILES: CC1=C2C=C3C(=O)c4cc(O)ccc4C(=O)C3(O)C(C)=C2CC1 (stereo unspecified) [ISOKIGELINOL]
- EC50 (KB): 167 µM
- IC50 (Plasmodium falciparum [1]): 15.2 µM
- selectivity ratio [2]: 12.7
- IC50 (Plasmodium falciparum [3]): 11.9 µM
- selectivity ratio [4]: 14

SMILES: C[C@]12CC[C@@H]3[C@H]1C=C1C(=O)c4cc(O)ccc4C(=O)[C@@]1(O2)[C@]3(C)C=O [ISOPINNATAL]
- EC50 (KB): 14.8 µM
- IC50 (Plasmodium falciparum [1]): 0.763 µM
- selectivity ratio [2]: 19.4
- IC50 (Plasmodium falciparum [3]): 1.55 µM
- selectivity ratio [4]: 9.54

SMILES: CC1=C2C=C3C(=O)c4ccc(O)cc4C(=O)C3(O)C(C)=C2CC1 (stereo unspecified) [KIGELINOL]
- EC50 (KB): 148 µM
- IC50 (Plasmodium falciparum [1]): 16.7 µM
- selectivity ratio [2]: 8.88
- IC50 (Plasmodium falciparum [3]): 15.2 µM
- selectivity ratio [4]: 9.74
